GLD-1 RNA inh: GLD-1-TGE RNA interaction inhibition (C. elegans) | Q17339 | purified GLD-1 + fluorescein TGE RNA, fluorescence polarization | inhibition, % at 5.96 µM | actives 0.44% (n = 320,000) | AID 2280;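 active = percent inhibition above a per-plate cutoff, the plate mean of test compounds plus 3 SD, cut at about 30% in these data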;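 also: 0% = DMSO wells with GLD-1 and probe and 100% = wells lacking GLD-1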
IMP-1 inhibitor: inhibitors of Pseudomonas aeruginosa IMP-1 metallo-beta-lactamase; purified IMP-1, nitrocefin hydrolysis, epi-absorbance fluorescence; inhibition, % at 5.6 µM; actives 0.45% (n = 290,000);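 active = inhibition above the mean plus 3 SD of all compounds in the same screening run, cut at about 4.5% in these data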;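 also: 0% = IMP-1 with DMSO and 100% = DMSO wells lacking enzyme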
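Material – recombinant IMP-1 enzyme, purified · Amount – IMP-1 0.2 nM before substrate addition · Medium – HEPES buffer pH 7.1 with ZnSO4 and Brij 35 · Timing – 25 °C, 15 min preincubation, 25 min reaction · Measured by – plate fluorescence quenching by hydrolysis product, ex 480/em 530 nm · Read-out – percent enzyme inhibition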
MEX-5 binding: C. elegans MEX-5 TCR-2 RNA binding activity; Q9XUB2; MEX-5/FITC-TCR2 RNA binding, fluorescence polarization; hits give low values; activity score (negative = inhibition of binding), % at 10 µM; actives 0.38% (n = 300,000);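 active = inhibition past about -25% in most replicates, and total fluorescence under double the plate's negative control median, limit read from the data; inconclusive = replicates evenly split on the limit, or fluorescence at least double controls; inactive = too little inhibition in most replicates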;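 also: 0% = DMSO and -100% = 5 µM competing unlabeled TCR2 RNA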
EBV gp42 block: blocks Epstein-Barr virus glycoprotein 42 binding; Fluorescence polarization binding assay, mP read-out; inhibition, % (tested at 21.74 µM); actives 0.42% (n = 220,000); AID 1085; in the data active = inhibition above about 50%
Target sequence (Q1HVG2 whole entry, looked up): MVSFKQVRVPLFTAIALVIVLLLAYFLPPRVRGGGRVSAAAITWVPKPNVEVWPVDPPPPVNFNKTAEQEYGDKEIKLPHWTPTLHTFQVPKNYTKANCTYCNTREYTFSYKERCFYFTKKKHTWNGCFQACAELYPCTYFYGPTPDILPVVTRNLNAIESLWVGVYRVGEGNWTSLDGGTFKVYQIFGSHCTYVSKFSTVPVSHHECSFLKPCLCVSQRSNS
VIM-2 inh: blocks Pseudomonas aeruginosa VIM-2 metallo-beta-lactamase; AID 1527; purified VIM-2, nitrocefin hydrolysis, epi-absorbance fluorescence; inhibition, % at 5.6 µM; actives 0.89% (n = 290,000);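 active = inhibition above the mean of all tested compounds plus 3 SD, cutoff set per screening run, cut at about 7.5% in these data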;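 also: red hydrolysis product quenches plate fluorescence so inhibitors raise well fluorescence; 0% = enzyme with DMSO and 100% = DMSO without enzyme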
BCLXL inh: inhibitors of human Bcl-xL; Q07817; GST-Bcl-xL / FITC-Bim BH3 peptide fluorescence polarization; inhibition, % at 10.9 µM; actives 0.7% (n = 320,000);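 active = inhibition above the mean of all tested compounds plus 3 SD, cutoff set per campaign, cut at about 30% in these data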;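 also: 0% = DMSO wells and 100% = unlabeled Bim-BH3 peptide competitor; inhibitors lower millipolarization by displacing the labeled peptide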
Target sequence (Q07817 whole entry, looked up): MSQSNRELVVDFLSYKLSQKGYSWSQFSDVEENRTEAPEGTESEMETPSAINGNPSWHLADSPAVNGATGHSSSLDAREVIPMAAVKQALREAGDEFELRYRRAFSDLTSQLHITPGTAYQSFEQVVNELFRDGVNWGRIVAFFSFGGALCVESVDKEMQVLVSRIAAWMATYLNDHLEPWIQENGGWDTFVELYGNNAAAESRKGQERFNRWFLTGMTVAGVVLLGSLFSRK
VIM-2 confirm: VIM-2 inhibition, confirmation assay. inhibition, % at 5.6 µM. AID 1860. actives 73% (n = 200). shares compounds with IMP-1 inhibitor. purified VIM-2 enzyme, nitrocefin absorbance; in the data active = inhibition above about 8%;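 also: 0% = enzyme with vehicle and 100% = no enzyme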
TEM-1 counter: blocks E. coli TEM-1 beta-lactamase, VIM-2 IMP-1 counter-screen. nitrocefin absorbance inhibition. inhibition, % at 5.6 µM. shares compounds with IMP-1 inhibitor. actives 50% (n = 200); in the data active = inhibition above about 0.66%
Target sequence (P62593 whole entry, looked up): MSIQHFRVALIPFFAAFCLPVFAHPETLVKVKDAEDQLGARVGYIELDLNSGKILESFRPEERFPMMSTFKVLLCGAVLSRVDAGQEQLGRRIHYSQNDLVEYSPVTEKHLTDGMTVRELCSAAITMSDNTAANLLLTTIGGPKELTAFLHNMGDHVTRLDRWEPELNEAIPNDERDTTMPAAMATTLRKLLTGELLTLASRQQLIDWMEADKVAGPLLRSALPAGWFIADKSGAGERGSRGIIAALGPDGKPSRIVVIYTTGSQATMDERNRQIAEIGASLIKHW
IMP-1 confirm: confirmation of P. aeruginosa IMP-1 metallo-beta-lactamase inhibitors; purified IMP-1 enzyme, absorbance substrate hydrolysis; AID 2189; actives 60% (n = 200); inhibition, % at 5.6 µM; shares compounds with IMP-1 inhibitor; in the data active = inhibition above about 4.9%;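 also: 0% = enzyme with vehicle and 100% = vehicle without enzyme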
Active calls of the source: *; ? = inconclusive; / = no result given; + = active, no number. Shown are actives, neighbours in structure and some others; about 2.2% of the full set was active somewhere.

SMILES | GLD-1 RNA inh | IMP-1 inhibitor | MEX-5 binding | EBV gp42 block | VIM-2 inh | BCLXL inh | VIM-2 confirm | TEM-1 counter | IMP-1 confirm
CCCn1c(N2CCN(Cc3ccc(Cl)cc3)CC2)nc2ccccc21 | 2.2 | -0.2 | 2.5 | 7.9 | -1.8 | -0.2 | / | / | /
O=C(O)CC1(CC(=O)N2CCOCC2)CCCC1 | 6.2 | -1.4 | 0.1 | / | -1.2 | 3.2 | / | / | /
COC(=O)c1sccc1NC(=O)c1ccc(C#N)cc1 | 6.9 | 31.8* | -1.9 | / | 15.9* | -8.9 | 13.5* | -0.4 | 21.8*
CCCCCCCCNC(=O)/C(C#N)=C/c1ccccc1[N+](=O)[O-] | 25.3 | -2.0 | -1.8 | 10.1 | -2.1 | 26.5 | / | / | /
CC(=O)Oc1cc2cccc(OC(C)=O)c(=O)c2c(OC(C)=O)c1OC(C)=O | 14.1 | 8.9* | -61.3* | -11.5 | 6.9 | 81.1* | 1.9 | -2.9 | -1.7
Cc1ccc(C(=O)NCC(C)NC(=O)c2ccc(C)c(C)c2)cc1C (stereo not drawn) | 3.4 | / | -1.6 | / | / | 0.0 | / | / | /
COC(=O)[C@H](C)NC(=O)N1CCC(Cc2ccccc2)CC1 | 3.7 | -1.4 | 0.6 | / | -2.8 | 3.0 | / | / | /
CCN(CC)C(=O)C1c2ccccc2Oc2ccccc21 | 168.7* | 17.2* | ? | / | 18.4* | 194.5* | 2.2 | 1.6* | 0.7
CCOC(=O)c1ccc(S(=O)(=O)N2CC(=O)Nc3ccccc32)cc1 | -1.6 | -3.0 | 0.8 | / | 1.0 | 5.1 | / | / | /
C/C(=N\Nc1ccc(C(=O)c2c(C)cc3ccccn23)cc1[N+](=O)[O-])c1ccc(O)cc1 | -1.3 | 0.1 | 0.9 | -20.6 | 1.2 | -0.2 | / | / | /
Nc1ccc2c3c(cccc13)C(=O)N(c1ccccc1)C2=O | / | 37.4* | ? | 162.5* | 35.0* | / | 35.2* | 47.0* | 32.8*
CC1CC(C)CN(CCCNC(=O)c2c(O)nc3ccccn3c2=O)C1 (stereo not drawn) | 4.6 | / | 1.1 | / | / | 2.4 | / | / | /
Nc1cccc(N2C(=O)c3cccc4c(N)ccc(c34)C2=O)c1 | 195.2* | 18.0* | ? | / | 21.6* | + | 18.1* | 21.0* | 14.0*
CCOc1ccccc1CN1CCNC(=O)C1CC(=O)NCc1nccn1CC (stereo not drawn) | -7.6 | -1.7 | 0.3 | / | -4.1 | 2.0 | / | / | /
CCOC(=O)C1CCCN(Cc2c(C(=O)N3CCOCC3)nc3ccccn23)C1 (stereo not drawn) | 0.2 | -1.1 | -0.6 | -11.4 | -1.2 | 1.5 | / | / | /
COc1ccc2c3c(cccc13)C(=O)CC2 | / | 15.5* | ? | / | 17.2* | / | 0.7 | 1.7* | -2.4
COc1ccccc1C(=O)Nc1ccnn1C1CCN(C)CC1 | 6.3 | -1.3 | / | / | -1.5 | 0.6 | / | / | /
O=C(CCOc1ccccc1)Nc1ccc(S(=O)(=O)Nc2ncccn2)cc1 | 6.9 | / | / | / | / | 3.2 | / | / | /
c1ccc(-c2nc(NCc3ccco3)c3ccccc3n2)nc1 | -1.8 | 8.8* | 2.6 | 1.1 | 14.8* | 4.2 | 12.6* | -2.9 | 1.4
Cc1cc(/C=N/NC(N)=S)c(O)c(/C=N/NC(N)=S)c1 | 189.0* | 27.1* | -4.0 | 147.1* | 26.0* | + | 26.4* | -1.7 | 25.1*
O/C=c1\ccc2cccc3nc(C(F)(F)F)nc1c23 | 37.3* | 6.8* | ? | / | 21.2* | 85.8* | 32.9* | 5.0* | 10.8*
O=C(Nc1cc2c3c(c1)CC(=O)N3CCC2)c1ccco1 | 3.4 | / | -2.1 | / | / | 5.8 | / | / | /
C1CCC(Nc2nc3nonc3nc2N2CCSCC2)C1 | 0.8 | 1.1 | -0.9 | -9.2 | 1.1 | 4.9 | / | / | /
Cc1ccc(OCC(=O)N2CCOCC2)cc1C | 2.1 | -1.5 | / | -3.3 | -1.0 | 3.3 | / | / | /
C=CCOc1ccc(C2C(C(=O)c3cccs3)=C(O)C(=O)N2c2nnc(C)s2)cc1 (stereo not drawn) | 74.3* | 12.9* | -30.0* | / | 17.5* | 100.2* | 1.8 | 2.6* | -0.1
SMILES | GLD-1 RNA inh | IMP-1 inhibitor | MEX-5 binding | EBV gp42 block | VIM-2 inh | BCLXL inh | VIM-2 confirm | TEM-1 counter | IMP-1 confirm
Nc1nc(N)nc(-c2ccccn2)n1 | 5.8 | -10.3 | -0.1 | -31.7 | -1.6 | 2.6 | / | / | /
Cc1ccc(NC(=O)CCC(=O)c2ccc(Cl)s2)nc1 | -0.8 | / | / | / | / | 9.0 | / | / | /
CCCCc1cc(=O)oc2cc(C)c(CN3CCCC3)c(O)c12 | 10.3 | 14.3* | -2.0 | -2.8 | 8.3* | 9.5 | 2.4 | -3.3 | 5.6*
NS(=O)(=O)c1ccc(NC(=O)c2cccc(N3C(=O)c4ccccc4C3=O)c2)cc1 | 3.0 | 24.9* | 0.3 | / | 9.6* | 12.1 | 3.4 | -2.0 | 16.6*
COc1ccc(C(=O)Nc2ccc(/C(C)=N/NC(=O)c3ccncc3)cc2)cc1 | 8.7 | 32.4* | 0.3 | / | 13.6* | 6.6 | 12.3* | -4.7 | 18.9*
C=CCn1c(O)c(N=NC(=O)CNC(=O)/C=C/c2ccc(OC)cc2)c2ccccc21 | -3.5 | -1.7 | -5.7 | -9.8 | -0.5 | 5.7 | / | / | /
O=C1CSC(=S)N1/N=C/c1cc(Br)c(O)c(Br)c1 | -64.9 | 22.6* | -32.8* | / | 13.3* | -3.9 | 26.1* | 3.6* | 37.3*
CC(C)c1nnc(N2C(=O)C(O)=C(C(=O)c3cccs3)C2c2ccccc2)s1 (stereo not drawn) | / | 7.2* | -65.9* | 126.3* | 16.6* | / | 0.2 | -0.2 | -1.5
CCN(Cc1ccccc1)C(=O)CCS(=O)(=O)c1ccc2c(c1)CCN2C(C)=O | 0.9 | -3.6 | -2.2 | / | -5.8 | 2.1 | / | / | /
CCc1cc(=O)oc2cc(C)c(CN3CCCC(C)C3)c(O)c12 (stereo not drawn) | 10.2 | 16.2* | 0.8 | -4.7 | 8.4* | 24.5 | 10.2* | -3.2 | 0.7
Cc1ccc(N2C(=O)c3cccc(Oc4ccc(Cl)cc4)c3C2=O)c(C)c1 | 2.5 | -1.9 | 0.2 | 2.0 | -2.7 | 4.8 | / | / | /
Cc1cccc(C(=O)NN2C(=O)C3C(c4ccccc4)C=CC(c4ccccc4)C3C2=O)c1 (stereo not drawn) | 1.9 | 20.6* | 2.4 | 5.5 | 7.3 | 3.9 | -0.3 | -5.4 | 1.9
CCOC(=O)c1c(C)n(-c2ccc(C)cc2)c2c(C(C(C)=O)C(=O)O)c(Br)c(O)c(O)c12 (stereo not drawn) | 1.8 | 5.4* | -0.3 | -9.7 | 7.2 | 13.0 | -0.8 | -4.8 | -3.9
O=[N+]([O-])c1cccc(S(=O)(=O)NCCc2cccs2)c1 | 3.3 | -2.9 | 1.1 | / | -0.8 | 1.2 | / | / | /
CC(C)(C)Nc1nc(Cl)nc(N(C#N)CN2C(=O)c3ccccc3S2(=O)=O)n1 | 8.2 | 10.7* | 2.3 | 2.2 | 11.6* | -10.1 | 1.1 | -3.3 | -1.9
Cc1cccc(N2C(=O)c3cccc4c(N)ccc(c34)C2=O)c1 | + | 24.8* | ? | / | 21.3* | + | 21.3* | 30.7* | 18.8*

Screening data (PubChem)
